High-throughput results: PubChem, Broad Institute
Rows were chosen to be rich in hits. Some 3.6% of all compounds tested hit in one or more screens of this group.
PfHsp90 yeast 2 = reduces growth (ATP signal) of yeast expressing P. falciparum Hsp90 | S. cerevisiae expressing PfHsp90, BacTiter-Glo ATP, 48 h; yeast lacking PDR1 and PDR3 efflux regulators | inhibition, % at 9.4 µM | 310,000 tested, 0.32% active | AID 504621;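 active = every replicate shows inhibition above about 80%, whatever the replicate mean, limit read from the data; inconclusive = mean inhibition reaches the set limit but some replicate falls short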
Beta cell apopt = beta cell apoptosis inhibition | protection from apoptosis, % (test concentration not listed) | INS-1E cytokine-induced death, ATP luminescence, 48 h; percent of positive-control rescue, neutral wells zero | 300,000 tested, 0.8% active;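 active = Every replicate reaches about 75%, or at least half do and their mean reaches it too, limit read from the data; inconclusive = At least half of replicates reach the limit but their mean does not; inactive = Under half of replicates reach the limit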;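 also: higher means more ATP so stronger rescue from cytokine killing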
HIF act = HIF pathway transcriptional activation. U2OS HRE-luciferase reporter, luminescence; normalized: DMSO 0%, desferrioxamine 100%. activation, % at 7.5 µM (by protocol). 300,000 tested, 0.32% active. AID 1910;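 active = mean activation of at least 10% of the iron chelator positive control signal, with at least half of replicates also reaching 10%; inconclusive = mean and replicate majority disagree about reaching 10%; inactive = mean and most replicates under 10%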
T cruzi repl = T. cruzi replication inhibition; T. cruzi beta-gal in NIH3T3, luminescence, 90 h; inhibition, % (concentration not given with the values); 300,000 tested, 1.4% active;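 active = mean inhibition across valid replicates above about 55%, limit read from the data; inconclusive = mean below that limit but half or more replicates reach it; inactive = mean below it, under half of replicates reach it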;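 also: signal also drops with host cell toxicity which is not excluded here; higher percent means less beta-gal luminescence so fewer parasites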
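Read-out: Parasite load inhibition, % | Test system: Mouse NIH/3T3 fibroblasts infected with β-gal-expressing T. cruzi Tulahuen C4 | Amount: 5,000 cells/well | Medium: DMEM, 2% fetal bovine serum | Signal: GalScreen β-gal luminescence, detergent lysis, 60 min | Timing: 3 h attach, ≥90 h co-culture | Also added: Tulahuen C4 trypomastigotes, 5000/well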
SKKanGAS inh = blocks kanamycin growth of S. pyogenes SKKanGAS strain; inhibition, % at 7.5 µM; BacTiter-Glo, 6 h; 300,000 tested, 1.3% active;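 active = mean replicate score, as percent of positive control median, at least 50; inconclusive = mean below 50 but one replicate at or above 50; inactive = mean and every replicate below 50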;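 also: strain carries kanamycin resistance gene driven by streptokinase promoter and grows in 40 µg/ml kanamycin; loss of luminescence reflects streptokinase promoter inhibition or plain growth inhibition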
CSC inhib = cancer stem cell inhibition. 300,000 tested, 1.1% active. inhibition, % at 7.5 µM. cancer stem cell-like cells viability, luminescence; in the data active = inhibition above about 75%; inconclusive = no clear call, values can overlap the other calls; tested in HMLE shEcad cells
Numbers stand for hits; – = inactive; ? = inconclusive; · = no result given.

SMILES | PfHsp90 yeast 2 | Beta cell apopt | HIF act | T cruzi repl | SKKanGAS inh | CSC inhib
Cn1cccc1CC(=O)NNC(=S)NC(=O)c1ccc(F)cc1 | – | – | – | – | 65.0 | –
CC(=O)Nc1ccc(C(=O)OCC(=O)NCc2cccs2)cc1 | · | – | · | · | · | –
O=C(NC(=S)Nc1cc(Cl)ccc1O)c1cccc(Br)c1 | – | – | – | – | 108 | –
COCCCNC(=O)C[C@H]1C[C@H](C(=O)N2CCOCC2)[C@@]2(C)c3[nH]c4cc(CCC(=O)N(C)C)ccc4c3CCN2C1=O | – | · | · | · | · | ·
COc1ccc(OC)c(-c2c3cc(O)c(=O)cc-3oc3cc(O)c(O)cc23)c1 | – | – | · | · | · | 95.4
COc1ccc(/C=N/NC(=O)CSc2nnc(C)n2-c2ccccc2)c(OC)c1OC | – | – | – | · | – | –
CCCNC(=O)NS(=O)(=O)c1ccc(Cl)cc1 | – | – | – | – | – | –
COc1ccccc1C(=O)NC(=S)Nc1ccc(N2CCN(C(=O)c3ccco3)CC2)cc1 | – | – | – | – | 88.3 | –
N#C/C(=N\Nc1ccc(Cl)cc1)C(=O)c1ccccc1 | – | 99 | – | – | – | –
Cc1cc(C(=O)N/N=C/c2ccc([N+](=O)[O-])s2)n[nH]1 | – | · | – | 57 | 109 | ·
CCc1ccc(C2CC(=O)N(c3ccc(F)cc3)C3=C2C(=O)OC3)cc1 (centres undefined) | – | – | – | – | – | –
Cc1cc(C)c(S(=O)(=O)Cc2ccccc2)c(=O)[nH]1 | – | · | – | – | – | –
COc1cc(CC(=O)Nc2cc(S(=O)(=O)N3CCOCC3)ccc2N2CCCC2)cc(OC)c1OC | – | · | · | · | · | ·
CCN(CC(=O)Nc1ccccc1C(F)(F)F)C(=O)CCc1c(C)[nH]c(=O)c(C#N)c1C | – | – | – | – | – | –
Cc1ccc(-c2nn(-c3ccccc3)cc2/C=N/NC(=O)CSc2nnc(C)n2-c2ccccc2)cc1 | – | – | – | – | 54.1 | –
Cc1ccc(S(=O)(=O)Nc2cccc3ncccc23)s1 | – | – | – | – | 71 | –
Cc1c(C)c2c(OCC(=O)NC3CC3)cc3c(c2oc1=O)CCC(C)(C)O3 | – | – | – | – | – | –
CCN(CC)CCn1c(SCC(=O)NCCC2=CCCCC2)nc2c(sc3ccccc32)c1=O | – | – | – | 60.3 | – | –
CN(C(=O)c1ccccc1)c1ccccc1C(=O)NCCc1ccccc1 | – | · | – | – | – | –
O=C(NCc1ccco1)c1ccc([N+](=O)[O-])o1 | · | – | – | 73 | – | –
Cc1ccc(-n2cc(-c3ccccc3)c3c(N4CCOCC4)ncnc32)cc1 | – | · | – | – | – | ·
CCOC(=O)C1CCN(c2ncnc3c2c(-c2ccccc2)cn3-c2ccccc2)CC1 | · | – | – | 59 | – | ?
CCOc1ccc(NCc2nnc(SCC(=O)Nc3nc(-c4ccccc4)cs3)n2-c2ccccc2)cc1 | – | – | – | – | – | –
CCN1C/C(=C/c2cccc([N+](=O)[O-])c2)C(=O)/C(=C/c2cccc([N+](=O)[O-])c2)C1 | 102 | 98 | · | · | · | 85
O=C(Cc1ccc2c(c1)OCO2)NN=Cc1ccc([N+](=O)[O-])o1 | · | – | · | · | · | –
SMILES | PfHsp90 yeast 2 | Beta cell apopt | HIF act | T cruzi repl | SKKanGAS inh | CSC inhib
O=C(O)c1sc2cccc(Cl)c2c1Cl | – | – | – | – | – | –
COc1ccc(O)c(/C=N/Nc2nc(Nc3ccccc3)nc(-n3nc(C)cc3C)n2)c1 | – | 96.0 | – | – | 103.0 | 92.4
COc1cc(CN2CCCC(C(=O)c3ccc(C(C)(C)C)cc3)C2)cc(OC)c1O (centres undefined) | – | – | – | – | – | –
CCOC(=O)c1c(NC(=O)c2cccs2)sc2c1CCN(C(=O)OCC)C2 | – | – | – | – | 54 | –
CCOC(=O)c1ccccc1OC(=O)CS(=O)c1ccccc1[N+](=O)[O-] (centres undefined) | – | – | – | – | – | –
CCOc1ccc(S(=O)(=O)N2CCC(C(=O)N3CCCC3)CC2)cc1C | – | – | – | – | – | –
CCOC(=O)c1cc(-c2cccs2)nc2c1c(C)nn2-c1ccccn1 | – | – | – | – | 58 | 104
Cc1ccc2c(=O)cc(C(=O)Nc3ccc(S(=O)(=O)Nc4onc(C)c4C)cc3)oc2c1 | – | · | – | – | – | ·
Oc1cccc(/C=N/NC(=S)Nc2cccnc2)c1O | – | 87 | 14 | – | – | –
C/C(=N\NC(=O)c1cc(C)nc2ccccc12)c1ccncc1 | – | – | – | – | – | ·
C#CCOCCOCCOCCNc1nc(N2CCN(C(=O)CCCCCCCCCCNC(=O)[C@H](CCCCN)n3cc(C[C@@H](C)CC)nn3)CC2)nc(N2CCN(C(=O)CCCCCCCCCCNC(=O)[C@H](CCCN=C(N)N)n3cc(C[C@@H](C)CC)nn3)CC2)n1 | – | 99 | · | · | · | 102
O=C(CN1CCN(Cc2cccc(C(F)(F)F)c2)CC1)NCC(=O)Nc1ccc(F)c(F)c1F | – | · | · | · | · | ·
COc1ccccc1C(=O)NC(=O)COC(=O)c1nc2nc(C)cc(C)n2n1 | – | · | – | – | – | –
Cc1sc2nc(CSc3ccccc3)nc(N3CCC(C(N)=O)CC3)c2c1C | – | – | – | – | – | –
N#Cc1nc(-c2ccccc2Cl)oc1N1CCN(C(=O)c2ccco2)CC1 | – | · | – | – | 69.1 | –
CC(C)COc1cccc(-c2cc(C(=O)N/N=C/c3ccncc3)c3ccccc3n2)c1 | – | – | · | · | · | –
Cc1ccc(-n2cccc2C(=O)NS(=O)(=O)c2ccc(C)cc2)cc1 | – | – | – | – | – | –
CC(=O)Oc1ccccc1C(=O)C=Cc1cccc([N+](=O)[O-])c1 | 106 | · | · | · | · | ·
CCCCCCCc1ccc(-c2ccc(O)cc2)nc1 | – | – | – | – | – | 85
COc1cc(/C=N/NC(=O)C(=O)/C=C2\NC3(CCCC3)Cc3ccccc32)ccc1O | – | – | – | – | – | ·
O=C(NCc1nc2ccccc2[nH]1)c1c(F)c(F)c(F)c(F)c1F | – | – | 74.1 | – | – | –
O=C(Cn1cnc2cc([N+](=O)[O-])ccc2c1=O)Nc1cccc(S(=O)(=O)N2CCCCC2)c1 | – | · | · | · | · | ·
CC(C)(C)c1ccc(C(=O)NC(=S)NNC(=O)c2cccs2)cc1 | – | – | – | 56 | 104 | –
CC(C)C[C@H](NC(=O)c1[nH]cnc1C(=O)N[C@@H](Cc1ccccc1)C(=O)OC(C)(C)C)C(=O)OCc1ccccc1 | – | – | – | – | – | –
NCC(O)COCCC12CC3CC(CC(C3)C1)C2 (centres undefined) | – | – | – | – | – | –
CCOC(=O)C1CCCN(Cc2ccc(OCc3ccccc3)c(OC)c2)C1 (centres undefined) | – | · | – | 63 | – | –
CC1CCc2c(sc3nc(CN4CCOCC4)nc(Sc4ccccc4)c23)C1 (centres undefined) | – | – | – | – | – | 84
O=S1c2ccccc2Sc2ccccc21 | – | · | · | · | · | ·
COC(=O)c1ccc(NC(=O)c2nc(S(=O)(=O)Cc3cccc(C)c3)ncc2Cl)cc1 | 109 | 75 | – | – | 104 | 110
COc1ccc2nc(-c3ccccn3)[nH]c2c1 | – | – | – | – | – | –
